Experiment [1] relates to acetylated H3 at the CMV promoter in LDR cells. As to the kind of experiment: Chromatin immunoprecipitation of acetylated H3 at the CMV promoter. Type of experiment: cell-based, mouse. The note with it: 250 ng/mL, 24 h. The gist of the method:
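LDR cells (C127 mouse mammary line carrying a silenced CMV-GFP reporter; DMEM, 10% heat-inactivated FBS) treated with test compound at 250 ng/mL or DMSO vehicle (24 h per legend; overnight per methods). Formaldehyde cross-linking, then ChIP by standard protocol with anti-acetylated H3 antibody. After cross-link reversal, PCR with CMV-promoter primers run on a gel. Controls were a no-antibody background and 10% input.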

Experiment [2] deals with GFP transcript in LDR cells. Type of experiment: cell-based, mouse. The settings on record: 200 nM, 24 h, relative to DMSO-treated cells.

Data on one molecule can be found in paper PMC4245161 (ACS Chemical Biology, 2014).

`CC(/C=C/C(=O)NO)=C\[C@@H](C)C(=O)c1ccc(N(C)C)cc1` [Trichostatin A]: in experiment [1], the “histone acetylation at the CMV promoter (ChIP)” value is listed as “markedly increases”. The “induction of GFP transcripts” value in experiment [2] was “at least 5 fold”.
